Published values pooled from the literature.
Compare with care: the assays were run in different laboratories.
Sample: plasma

C[C@@H](Nc1cc(F)cc(F)c1)c1cc(C(=O)N(C)C)cc2c(=O)cc(N3CCOCC3)oc12
half-life (human; oral; 120 mg; patients): 4.62 h

COCCOc1cnc2ccn([C@H](C)c3nnc4c(F)cc(-c5cnn(C)c5)cn34)c(=O)c2c1
half-life (human; oral; 200 mg; multiple doses, once daily, patients): 8.3 h

COc1ccc([C@@H]2CN(C(=O)[C@@H](O)CO)C[C@@]2(C)[C@@H](C)O)cc1OC1CN(c2ccc(C)cn2)C1
half-life (human; oral; 0.1 mg; single dose, healthy volunteers): 9.74 h

CO[C@@H]1[C@H](OC(=O)N2CC(CCN3CCOCC3)C2)CC[C@]2(CO2)[C@H]1[C@@]1(C)O[C@@H]1CC=C(C)C
half-life (human; subcutaneous; 0.6 mg; single dose, healthy volunteers): 0.56 h

COc1cc(C(=O)NC2CCN(C)CC2)c(F)cc1Nc1ncc(C(F)(F)F)c(Oc2cccc3c2C(=O)N(C)C3)n1
half-life (human; oral; 50 mg; multiple doses, once daily, patients): 21.5 h

Cn1cc(-c2ccc(S(=O)(=O)[C@@H]3C[C@@H](C(=O)NC4(C#N)CC4)N(C(=O)C4(C(F)(F)F)CC4)C3)c(C(F)(F)F)c2)cn1
half-life (human; oral; 300 mg; single dose, fasted, healthy volunteers): 16 h

C#C[C@]1(COP(=O)(O)OP(=O)(O)OP(=O)(O)O)O[C@@H](n2cnc3c(N)nc(F)nc32)C[C@@H]1O
half-life (human; oral; 30 mg; single dose): 118 h

CC(C)n1cc(C#N)c2cc(-n3cc(C(=O)O)cn3)ccc21
half-life (male human; oral; 600 mg; single dose, fasted, healthy volunteers): 11.9 h

NS(=O)(=O)NCCNc1nonc1C(=NO)Nc1ccc(F)c(Br)c1
half-life (human; oral; 100 mg; multiple doses, twice daily, steady state, patients): 3.3 h

CCNCCCNC/C=C\CNCCCNCC
half-life (human; intravenous; 200 mg; patients, infusion): 0.14 h

c1cnc2ccc(Nc3nc(NC4CC4)c4nc[nH]c4n3)cc2c1
half-life (human; oral; 800 mg/m²; patients): 6 h

CS(=O)(=O)CCC#N
half-life (human; oral; 1000 mg; multiple doses, once daily): 24.7 h

CC(C)(O)c1ccccc1-c1ccc2[nH]c(/C=C/c3ccc(C(F)(F)F)cc3)nc2c1
half-life (male human; oral; 15 mg; single dose, fasted, healthy volunteers): 59.3 h

CO[C@H]1CC[C@H](N2C(=O)CNc3ncc(-c4ccc(C(C)(C)O)nc4)nc32)CC1
half-life (human; oral; 30 mg; patients): 5.57 h

CC(C)[C@](O)(c1ccc2cc(OC(F)F)c(OC(F)F)cc2c1)c1c[nH]nn1
half-life (female human; oral; 750 mg; single dose): 6.8 h

CC(C)(Sc1ccncc1-c1ccc(C#N)c2ccccc12)C(=O)O
half-life (male human; oral; 20 mg; single dose, fed, healthy volunteers): 13.8 h

CO[C@H]1/C=C\C=C(/C)C(=O)NC2=CC(=O)C(NCCN(C)C)=C(C[C@@H](C)C[C@H](OC)[C@H](O)[C@@H](C)/C=C(\C)[C@@H]1OC(N)=O)C2=O
half-life (human; intravenous; patients, infusion): 22.3 h
